Source: ChEMBL document CHEMBL1125618, “Studies on (H(+)-K+)-ATPase inhibitors of gastric acid secretion. Prodrugs of 2-[(2-pyridinylmethyl)sulfinyl]benzimidazole proton-pump inhibitors” (J Med Chem, 1991)
Active and inactive are the calls of the source. The calls are words filed in the database; no cut-off is given here.

Experiments:
Oryctolagus cuniculus [1] = species: Oryctolagus cuniculus; experiment: Antisecretory effect in isolated rabbit gastric glands as measured by aminopyrine uptake; Inactive, 1E-4M concentration; type: functional; conditions: Stomach
In short: (§1)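 Gastric glands from male New Zealand rabbits (1.5-2.0 kg), isolated by collagenase digestion at 37 °C, pH 7.4. Incubated with compound 45 min at 37 °C with vigorous shaking. Pellet and supernatant radioactivity counted by liquid scintillation. ID50 from at least six doses, duplicate at each dose.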

[2] = molecular target: T1, Potassium-transporting ATPase (Rattus norvegicus) (UniProt P09626+P18598); experiment: Inhibition of isolated rat H+/K+ ATPase at 10 mg/kg; Inactive; type: functional, organism-based; design: dose 10 mg/kg
In short: (§2)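 Male Sprague-Dawley rats (~230 g), fasted 16 h without food or water in restraining cages. Compound in 1 mL isotonic saline with 25% ethanol, given sc or by gavage. Killed 3 h later. Fundic mucosa pooled from four rats per treatment, homogenized, microsomes isolated at 170000g. K+-stimulated ATPase assayed as for hog enzyme. ED50 from at least five doses, each in triplicate.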

[3] = molecular target: Potassium-transporting ATPase (Sus scrofa, UniProt P19156); experiment: (§3) Activity was evaluated by measuring the inhibition of isolated hog H+/K+ ATPase; type: protein-complex assay
Chain of Potassium-transporting ATPase (P18434 whole entry): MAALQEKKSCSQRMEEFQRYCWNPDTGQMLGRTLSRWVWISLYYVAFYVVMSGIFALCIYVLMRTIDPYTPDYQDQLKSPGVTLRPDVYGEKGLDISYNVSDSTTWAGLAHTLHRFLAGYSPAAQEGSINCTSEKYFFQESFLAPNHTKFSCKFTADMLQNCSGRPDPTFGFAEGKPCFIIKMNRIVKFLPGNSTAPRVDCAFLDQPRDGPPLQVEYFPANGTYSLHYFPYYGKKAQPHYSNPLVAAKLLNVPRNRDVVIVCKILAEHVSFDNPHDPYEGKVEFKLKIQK
Chain of Potassium-transporting ATPase (P19156 whole entry): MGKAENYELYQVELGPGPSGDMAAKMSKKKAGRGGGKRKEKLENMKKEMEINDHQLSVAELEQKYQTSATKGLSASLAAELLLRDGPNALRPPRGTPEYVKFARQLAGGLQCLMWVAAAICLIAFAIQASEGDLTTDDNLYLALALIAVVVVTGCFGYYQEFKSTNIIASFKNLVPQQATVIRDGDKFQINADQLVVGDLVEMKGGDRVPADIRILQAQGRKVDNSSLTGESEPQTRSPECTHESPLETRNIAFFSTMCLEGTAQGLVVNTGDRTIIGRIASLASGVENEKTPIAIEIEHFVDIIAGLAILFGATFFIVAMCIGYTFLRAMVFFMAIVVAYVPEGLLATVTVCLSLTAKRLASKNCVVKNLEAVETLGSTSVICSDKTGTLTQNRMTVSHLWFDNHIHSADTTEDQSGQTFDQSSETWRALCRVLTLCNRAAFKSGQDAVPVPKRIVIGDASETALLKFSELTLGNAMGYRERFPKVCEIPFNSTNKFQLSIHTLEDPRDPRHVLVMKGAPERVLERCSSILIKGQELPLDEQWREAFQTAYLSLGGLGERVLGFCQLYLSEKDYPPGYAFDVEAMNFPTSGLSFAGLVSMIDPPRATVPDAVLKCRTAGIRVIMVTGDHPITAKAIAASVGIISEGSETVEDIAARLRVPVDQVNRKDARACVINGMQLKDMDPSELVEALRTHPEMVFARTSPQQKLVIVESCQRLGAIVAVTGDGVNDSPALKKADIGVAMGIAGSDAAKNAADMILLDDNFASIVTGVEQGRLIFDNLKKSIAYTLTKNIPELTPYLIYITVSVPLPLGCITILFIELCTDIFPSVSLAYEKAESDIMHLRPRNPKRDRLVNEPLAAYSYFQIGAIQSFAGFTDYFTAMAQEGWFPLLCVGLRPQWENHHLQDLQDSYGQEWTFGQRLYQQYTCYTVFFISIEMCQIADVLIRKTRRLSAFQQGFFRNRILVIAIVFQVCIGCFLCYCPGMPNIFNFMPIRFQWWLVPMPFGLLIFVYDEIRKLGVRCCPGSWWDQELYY
In short: (§4)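 Hog fundic mucosa microsomes. Vesicles (30 μg) preincubated with compound at 37 °C in 40 mM Tris-acetate pH 7.4, 7 mM NH4Cl, with or without KCl. Reaction started with 2 mM ATP (final), run 10 min at 37 °C, stopped with cold TCA plus charcoal. Released inorganic phosphate measured colorimetrically. IC50 from dose-response, mean of triplicates.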

Oryctolagus cuniculus [4] = species: Oryctolagus cuniculus; experiment: Antisecretory effect in isolated rabbit gastric glands as measured by aminopyrine uptake; type: functional, Stomach; in short: as §1
[5] = molecular target: T1, Potassium-transporting ATPase (Rattus norvegicus); experiment: Activity administered subcutaneously was evaluated by measuring the inhibition of isolated rat H+/K+ ATPase; type: protein-complex assay; in short: as §2
Oryctolagus cuniculus [6] = species: Oryctolagus cuniculus; experiment: Antisecretory effect in isolated rabbit gastric glands as measured by aminopyrine uptake; no effect, 1E-4M concentration; type: functional; conditions: Stomach; in short: as §1
[7] = molecular target: T1, Potassium-transporting ATPase (Rattus norvegicus); experiment: Inhibitory activity was evaluated by measuring the inhibition of isolated rat H+/K+ ATPase at a concentration of 10 mg/kg; type: organism-based; design: dose 10 mg/kg; in short: as §2
[8] = molecular target: T1, Potassium-transporting ATPase (Rattus norvegicus); experiment: Inhibition of isolated rat H+/K+ ATPase.; type: protein-complex assay; in short: as §2
[9] = molecular target: T1, Potassium-transporting ATPase (Rattus norvegicus); experiment: Activity was evaluated by measuring the inhibition of isolated rat H+/K+ ATPase at 10 mg/kg; type: organism-based; design: dose 10 mg/kg; in short: as §2
Rattus norvegicus = experiment: Inhibition of acid secretion was determined by the compound administered subcutaneously in rats; type: functional; conditions: sc
In short: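 Pylorus-ligated (Shay) rats: female Upjohn or Charles River rats fasted 24 h, water withheld the last 18 h. Compound given once sc. Pylorus ligated under ether, then 10 mL saline sc. Gastric juice acidity titrated with 0.1 M NaOH as output (mequiv/2 or 3 h). Usually 12 controls and 5-6 rats per dose.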

[10] = molecular target: T1, Potassium-transporting ATPase (Rattus norvegicus); experiment: Activity was evaluated by measuring the inhibition of isolated rat H+/K+ ATPase; no effect, 10 mg/kg sc
[11] = molecular target: T2, Potassium-transporting ATPase (Sus scrofa) (UniProt P18434+P19156); experiment: Activity was evaluated by measuring the inhibition of isolated hog H+/K+ ATPase at concentration of 5E-4; type: protein-complex assay; in short: as §4
[12] = molecular target: T2, Potassium-transporting ATPase (Sus scrofa); experiment: as §3; type: protein-complex assay; conditions: concentration not given here; in short: as §4

| Structure (SMILES) | IC50 [3] | ID50 (Oryctolagus cuniculus [4]) | ED50 [8] | further results |
| --- | --- | --- | --- | --- |
| c1ccc(CSc2nc3ccccc3n2CCN2CCOCC2)nc1 | – | – | – | ID50 (Oryctolagus cuniculus [1]): inactive; ED50 [2]: inactive |
| CC(=O)OCn1c([S+]([O-])Cc2ccccn2)nc2ccccc21 (stereo not given) | 8 µM | 0.0001 M | – | ED50 [5]: 5 mg/kg |
| CC(=O)OC(C)n1c([S+]([O-])Cc2ccccn2)nc2ccccc21 (stereo in doubt; 18b) | – | – | – | ID50 (Oryctolagus cuniculus [6]): inactive |
| CC(OC(=O)C(C)(C)C)n1c([S+]([O-])Cc2ccccn2)nc2ccccc21 (stereo in doubt; 30b) [listing 1 of 2 here] | – | – | – | inhibition [7]: 40% |
| CCSc1ccnc(C[S+]([O-])c2nc3ccccc3n2C(=O)OCC(C)C)c1C (stereo not given) | 5 µM | 4e-06 M | 5 mg/kg | – |
| CCSc1ccnc(C[S+]([O-])c2nc3ccccc3n2C(=O)OCc2ccccc2)c1C (stereo not given) | 20 µM | 1.5e-06 M | – | inhibition [9]: 40% |
| CCSc1ccnc(C[S+]([O-])c2nc3ccccc3[nH]2)c1C (stereo not given) [DISUPRAZOLE] | 20 µM | 1e-07 M | 1 mg/kg | ED50 (Rattus norvegicus): < 1 mg/kg |
| COc1c(C)cnc(C[S+]([O-])c2nc3ccccc3n2CCN2CCOCC2)c1C (stereo not given) | 1000 µM | 7e-05 M | – | ED50 [2]: inactive |
| CCOC(C)n1c([S+]([O-])Cc2nccc(SCC)c2C)nc2ccccc21 (stereo not given) | 200 µM | 5e-07 M | 1.5 mg/kg | – |
| [O-][S+](Cc1ccccn1)c1nc2ccccc2n1CCN1CCOCC1 (stereo not given) | – | – | – | ID50 (Oryctolagus cuniculus [1]): inactive |
| CCSc1ccnc(C[S+]([O-])c2nc3ccccc3n2C(C)OC(C)=O)c1C (stereo in doubt; 19a) | – | – | 2 mg/kg | – |
| COc1c(C)cnc(C[S+]([O-])c2nc3ccccc3[nH]2)c1C (stereo not given) | 20 µM | 2e-07 M | – | – |
| CCSc1ccnc(C[S+]([O-])c2nc3ccccc3n2COC(C)=O)c1C (stereo not given) | 400 µM | 3e-07 M | 2 mg/kg | – |
| CCOC(=O)n1c([S+]([O-])Cc2nccc(SCC)c2C)nc2ccccc21 (stereo not given) | 20 µM | 2e-06 M | – | inhibition [9]: 61% |
| CCSc1ccnc(C[S+]([O-])c2nc3ccccc3n2CCN2CCCCC2)c1C (stereo not given) | 30 µM | 2e-05 M | – | ED50 [2]: inactive |
| CCSc1ccnc(C[S+]([O-])c2nc3ccccc3n2CSc2ccccc2)c1C (stereo not given) | > 1000 µM | 8e-06 M | – | ED50 [2]: inactive |
| CC(=O)OC(C)n1c([S+]([O-])Cc2ccccn2)nc2ccccc21 (stereo in doubt; 18a) | – | – | – | ID50 (Oryctolagus cuniculus [6]): inactive |
| CCSc1ccnc(C[S+]([O-])c2nc3ccccc3n2C(C)OC(C)=O)c1C (stereo in doubt; 19b) | – | – | 2 mg/kg | – |
| CCSc1ccnc(CSc2nc3ccccc3n2CC2CO2)c1C (stereo not given) | – | 8e-05 M | – | ED50 [2]: inactive |
| COC(=O)CCC(=O)OCn1c([S+]([O-])Cc2ccccn2)nc2ccccc21 (stereo not given) | – | 2e-05 M | 7 mg/kg | – |
| CCSc1ccnc(C[S+]([O-])c2nc3ccccc3n2C(=O)OC(C)C)c1C (stereo not given) | – | 1.5e-05 M | 10 mg/kg | – |
| CCCCCCCC(=O)OCn1c([S+]([O-])Cc2ccccn2)nc2ccccc21 (stereo not given) | – | 2e-05 M | 9 mg/kg | – |
| [O-][N+]1(Cn2c(SCc3ccccn3)nc3ccccc32)CCOCC1 | – | – | – | ID50 (Oryctolagus cuniculus [1]): inactive; ED50 [2]: inactive |
| CC(OC(=O)c1ccccc1)n1c([S+]([O-])Cc2ccccn2)nc2ccccc21 (stereo in doubt; 29b) | – | – | – | ID50 (Oryctolagus cuniculus [6]): inactive; inhibition [7]: 35% |

| Structure (SMILES) | IC50 [3] | ID50 (Oryctolagus cuniculus [4]) | ED50 [8] | further results |
| --- | --- | --- | --- | --- |
| c1ccc(CSc2nc3ccccc3n2CN2CCOCC2)nc1 | – | – | – | ID50 (Oryctolagus cuniculus [1]): inactive; ED50 [2]: inactive |
| CC(OC(=O)C(C)(C)C)n1c([S+]([O-])Cc2ccccn2)nc2ccccc21 (stereo in doubt; 30b) [listing 2 of 2 here] | – | 2e-05 M | – | – |
| CCSc1ccnc(C[S+]([O-])c2nc3ccccc3n2C(=O)OC(C)(C)C(Cl)(Cl)Cl)c1C (stereo not given) | 10 µM | 5e-05 M | – | ED50 [10]: inactive |
| CCSc1ccnc(C[S+]([O-])c2nc3ccccc3n2C(=O)Oc2ccccc2)c1C (stereo not given) | 20 µM | 1.5e-06 M | 5 mg/kg | – |
| CCSc1ccnc(C[S+]([O-])c2nc3ccccc3n2COC(=O)C(C)(C)C)c1C (stereo not given) | – | 5e-06 M | 5 mg/kg | inhibition [11]: 30% |
| CCOC(C)n1c([S+]([O-])Cc2ncc(C)c(OC)c2C)nc2ccccc21 (stereo not given) | 1500 µM | 1e-06 M | 1 mg/kg | – |
| COc1ccc2[nH]c([S+]([O-])Cc3ncc(C)c(OC)c3C)nc2c1 (stereo not given) [OMEPRAZOLE] | – | 2e-07 M | 1 mg/kg | ED50 (Rattus norvegicus): < 1 mg/kg |
| COc1c(C)cnc(C[S+]([O-])c2nc3ccccc3n2COC(C)=O)c1C (stereo not given) | 500 µM | 2e-07 M | 1 mg/kg | – |
| CCSc1ccnc(C[S+]([O-])c2nc3ccccc3n2C(=O)OCCCl)c1C (stereo not given) | 10 µM | 2e-06 M | – | inhibition [9]: 40% |
| [O-][S+](Cc1ccccn1)c1nc2ccccc2[nH]1 (stereo not given) [TIMOPRAZOLE] | – | 2e-05 M | 4 mg/kg | ED50 (Rattus norvegicus): 2.5 mg/kg; inhibition [12]: 27% |
| CC(OC(=O)c1ccccc1)n1c([S+]([O-])Cc2ccccn2)nc2ccccc21 (stereo in doubt; 29a) [listing 1 of 2 here] | 400 µM | 4e-05 M | – | – |
| CC(OC(=O)C(C)(C)C)n1c([S+]([O-])Cc2ccccn2)nc2ccccc21 (stereo in doubt; 30a) | – | – | – | ID50 (Oryctolagus cuniculus [6]): inactive; inhibition [7]: 32% |
| CCSc1ccnc(C[S+]([O-])c2nc3ccccc3n2C(=O)OCc2ccc([N+](=O)[O-])cc2)c1C (stereo not given) | 20 µM | 1.5e-06 M | – | inhibition [9]: 44% |
| CCSc1ccnc(C[S+]([O-])c2nc3ccccc3n2COCCOC)c1C (stereo not given) | – | 1e-05 M | – | ED50 [2]: inactive |
| CCSc1ccnc(C[S+]([O-])c2nc3ccccc3n2COC)c1C (stereo not given) | – | – | – | ID50 (Oryctolagus cuniculus [4]; Stomach): inactive; ED50 [2]: inactive |
| CCOCCn1c([S+]([O-])Cc2nccc(SCC)c2C)nc2ccccc21 (stereo not given) | 1000 µM | 2e-06 M | – | ED50 [2]: inactive |
| CC(C)COC(=O)OCn1c([S+]([O-])Cc2ccccn2)nc2ccccc21 (stereo not given) | – | 2e-05 M | 6 mg/kg | – |
| C=COC(=O)n1c([S+]([O-])Cc2nccc(SCC)c2C)nc2ccccc21 (stereo not given) | 30 µM | 1.5e-06 M | 10 mg/kg | – |
| COc1c(C)cnc(C[S+]([O-])c2nc3ccccc3n2C(C)OC(C)=O)c1C (stereo not given) | 1500 µM | 4e-07 M | < 1 mg/kg | – |
| CC(C)C(=O)OCn1c([S+]([O-])Cc2ccccn2)nc2ccccc21 (stereo not given) | – | 3e-05 M | 4 mg/kg | – |
| CC(OC(=O)c1ccccc1)n1c([S+]([O-])Cc2ccccn2)nc2ccccc21 (stereo in doubt; 29a) [listing 2 of 2 here] | – | – | – | inhibition [7]: 27% |
| Cn1c([S+]([O-])Cc2ccccn2)nc2ccccc21 (stereo not given) | – | 0.001 M | – | inhibition [12]: 18%; ED50 [2]: inactive |
| CCCCCCCCOC(=O)n1c([S+]([O-])Cc2nccc(SCC)c2C)nc2ccccc21 (stereo not given) | – | 1e-05 M | – | – |
